# Results: ChEMBL document CHEMBL4229530, “5-Adamantan thiadiazole-based thiazolidinones as antimicrobial agents. Design, synthesis, molecular docking and evaluation” (2018)
# Columns and labels:
# Penicillium verrucosum = assay: Antifungal activity against Penicillium cyclopium var verucosum after 72 hrs by serial dilution assay; assay type: functional
# Outline: (§1)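 Modified microdilution: fungal spores washed off malt agar with sterile 0.85% saline plus 0.1% Tween 80, adjusted to about 1.0×10^5 per 100 µL well. Compounds in 5% DMSO (0.001-1.0 mg/ml) in malt broth; 72 h at 28°C on rotary shaker (160 rpm). MIC is lowest concentration without visible growth under binocular microscope. Bifonazole and ketoconazole controls (1-3500 µg/mL); three independent experiments in duplicate.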
# Aspergillus versicolor = assay: Antifungal activity against Aspergillus versicolor ATCC 11730 after 72 hrs by serial dilution assay; assay type: functional; conditions: ATCC 11730, 72 h; outline: as §1
# Aspergillus ochraceus = assay: Antifungal activity against Aspergillus ochraceus ATCC 12066 after 72 hrs by serial dilution assay; assay type: functional; conditions: ATCC 12066, 72 h; outline: as §1
# Aspergillus niger = assay: Antifungal activity against Aspergillus niger ATCC 6275 after 72 hrs by serial dilution assay; assay type: functional; conditions: ATCC 6275, 72 h; outline: as §1
# Talaromyces funiculosus = assay: Antifungal activity against Penicillium funiculosum ATCC 36839 after 72 hrs by serial dilution assay; assay type: functional; conditions: ATCC 36839, 72 h; outline: as §1
# Aspergillus fumigatus = assay: Antifungal activity against Aspergillus fumigatus isolate 1022 after 72 hrs by serial dilution assay; assay type: functional; conditions: isolate 1022, 72 h; outline: as §1
# Trichoderma viride = assay: Antifungal activity against Trichoderma viride IAM 5061 after 72 hrs by serial dilution assay; assay type: functional; conditions: IAM 5061, 72 h; outline: as §1
# Candida albicans = assay: Antifungal activity against Candida albicans after 72 hrs by serial dilution assay; assay type: functional; outline: as §1
# Penicillium ochrochloron = assay: Antifungal activity against Penicillium ochrochloron ATCC 9112 after 72 hrs by serial dilution assay; assay type: functional; conditions: ATCC 9112, 72 h; outline: as §1
# Staphylococcus aureus [1] = assay: Antibacterial activity against Staphylococcus aureus ATCC 6538 after 24 hrs by INT dye based microdilution assay; assay type: functional; conditions: ATCC 6538, 24 h
# Outline: (§2)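 Broth microdilution in tryptic soy broth: overnight bacterial culture adjusted to 1×10^5 CFU/mL, 1.0×10^4 CFU per well; compounds dissolved in 5% DMSO, tested at 0.001-1.0 mg/ml; 24 h at 37°C. Streptomycin and ampicillin as positive controls, 5% DMSO as negative control; duplicate, repeated three times.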
# Enterobacter cloacae = assay: Antibacterial activity against Enterobacter cloacae after 24 hrs by INT dye based microdilution assay; assay type: functional; outline: as §2
# Pseudomonas aeruginosa [2] = assay: Antibacterial activity against Pseudomonas aeruginosa ATCC 27853 after 24 hrs by INT dye based microdilution assay; assay type: functional; conditions: ATCC 27853, 24 h; outline: as §2
# Listeria monocytogenes [3] = assay: Antibacterial activity against Listeria monocytogenes NCTC 7973 after 24 hrs by INT dye based microdilution assay; assay type: functional; conditions: NCTC 7973, 24 h; outline: as §2
# Salmonella typhimurium = assay: Antibacterial activity against Salmonella typhimurium ATCC 13311 after 24 hrs by INT dye based microdilution assay; assay type: functional, Salmonella enterica subsp. enterica serovar Typhimurium; conditions: Salmonella enterica, ATCC 13311, 24 h; outline: as §2
# Bacillus cereus = assay: Antibacterial activity against Bacillus cereus after 24 hrs by INT dye based microdilution assay; assay type: functional; outline: as §2
# Micrococcus flavus = assay: Antibacterial activity against Micrococcus flavus ATCC 10240 after 24 hrs by INT dye based microdilution assay; assay type: functional; conditions: ATCC 10240, 24 h; outline: as §2
# Escherichia coli [4] = assay: Antibacterial activity against Escherichia coli ATCC 35210 after 24 hrs by INT dye based microdilution assay; assay type: functional; conditions: ATCC 35210, 24 h; outline: as §2
# Escherichia coli [5] = assay: Antibacterial activity against drug-resistant Escherichia coli after 24 hrs by INT dye based microdilution assay; assay type: functional
# Outline: (§3)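 Broth microdilution in tryptic soy broth. Overnight culture adjusted to 1×10^5 CFU/mL, giving 1.0×10^4 CFU per well. Compounds dissolved in 5% DMSO and tested at 0.001-1.0 mg/ml. Plates incubated 24 h at 37°C. INT (0.2 mg/mL) then added, with 30 min at 37°C. Duplicate, repeated three times.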
# Listeria monocytogenes [6] = assay: Potency index, ratio of ampicillin MIC to compound MIC for antibacterial activity against Listeria monocytogenes NCTC 7973; assay type: functional
# Pseudomonas aeruginosa [7] = assay: Antibacterial activity against drug-resistant Pseudomonas aeruginosa after 24 hrs by INT dye based microdilution assay; assay type: functional; outline: as §3
# Listeria monocytogenes [8] = assay: Potency index, ratio of streptomycin MIC to compound MIC for antibacterial activity against Listeria monocytogenes NCTC 7973; assay type: functional
# Staphylococcus aureus [9] = assay: Antibacterial activity against methicillin-resistant Staphylococcus aureus after 24 hrs by INT dye based microdilution assay; assay type: functional; outline: as §3
Compound,MIC (Penicillium verrucosum) [µM],MIC (Aspergillus versicolor) [µM],MIC (Aspergillus ochraceus) [µM],MIC (Aspergillus niger) [µM],MIC (Talaromyces funiculosus) [µM],MIC (Aspergillus fumigatus) [µM],MIC (Trichoderma viride) [µM],MIC (Candida albicans) [µM],MIC (Penicillium ochrochloron) [µM],MIC (Staphylococcus aureus [1]) [µM],MIC (Enterobacter cloacae) [µM],MIC (Pseudomonas aeruginosa [2]) [µM],MIC (Listeria monocytogenes [3]) [µM],MIC (Salmonella typhimurium) [µM],MIC (Bacillus cereus) [µM],MIC (Micrococcus flavus) [µM],MIC (Escherichia coli [4]) [µM],further results
c1ccc(-c2ccc(C(c3ccccc3)n3ccnc3)cc2)cc1 (configuration not stated) [BIFONAZOLE],0.322,480,480,480,640,480,640,322,480,–,–,–,–,–,–,–,–,–
CC(=O)N1CCN(c2ccc(OCC3COC(Cn4ccnc4)(c4ccc(Cl)cc4Cl)O3)cc2)CC1 (configuration not stated) [KETOCONAZOLE],0.376,2850,380,380,380,380,4750,376,3800,–,–,–,–,–,–,–,–,–
COc1cc(/C=C2/S/C(=N/c3nnc(C45CC6CC(CC(C6)C4)C5)s3)NC2=O)ccc1O,–,33,17,66,66,133,17,133,66,0.032,32,32,134,32,32,134,0.134,–
O=C1N/C(=N\c2nnc(C34CC5CC(CC(C5)C3)C4)s2)S/C1=C/c1ccc(Cl)cc1,–,68,68,137,137,137,68,274,137,0.137,137,33,274,33,137,328,0.274,–
O=C1N/C(=N\c2nnc(C34CC5CC(CC(C5)C3)C4)s2)S/C1=C/c1cccc([N+](=O)[O-])c1,0.107,107,107,214,107,107,53.5,–,214,0.0418,41.8,21.4,17,21.4,21.4,41.8,0.0418,MIC (Escherichia coli [5]): 0.0535 µM; Ratio (Listeria monocytogenes [6]): 29; MIC (Pseudomonas aeruginosa [7]): 53.5 µM; Ratio (Listeria monocytogenes [8]): 20; MIC (Staphylococcus aureus [9]): 0.107 µM
O=C1N/C(=N\c2nnc(C34CC5CC(CC(C5)C3)C4)s2)S/C1=C/c1cccc(Cl)c1,–,68,68,137,137,137,68,274,68,0.088,137,66,137,66,66,66,0.066,–
